Among the data in ChEMBL document CHEMBL1145187 are Efficacy and Relative binding affinity values, retold here.

Where only a bound is given, the exact number is not on record here.

Test [1] has as its target Estrogen receptor beta (Homo sapiens) (UniProt Q92731). Put plainly: Transcriptional efficacy against human estrogen receptor beta at 10e-6 M. It counts as functional. The essentials: (§1)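 HEC-1 cells were grown in phenol-red MEM with 5% calf serum and 5% fetal calf serum, then plated in phenol-red-free improved MEM with 5% charcoal dextran-treated calf serum. They were lipofectin-transfected for 5 h at 37 °C with ERβ expression vector, 2ERE-pS2-Luc and pCMV β-galactosidase. Ligand was then added for 24 h.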

Test [2] shares this target. Put plainly: Transcriptional efficacy against human estrogen receptor beta at 10e-8 M. It counts as functional. The essentials: as §1
For test [3], the target named is T1, Estrogen receptor (Homo sapiens) (UniProt P03372).
T1 sequence (whole entry): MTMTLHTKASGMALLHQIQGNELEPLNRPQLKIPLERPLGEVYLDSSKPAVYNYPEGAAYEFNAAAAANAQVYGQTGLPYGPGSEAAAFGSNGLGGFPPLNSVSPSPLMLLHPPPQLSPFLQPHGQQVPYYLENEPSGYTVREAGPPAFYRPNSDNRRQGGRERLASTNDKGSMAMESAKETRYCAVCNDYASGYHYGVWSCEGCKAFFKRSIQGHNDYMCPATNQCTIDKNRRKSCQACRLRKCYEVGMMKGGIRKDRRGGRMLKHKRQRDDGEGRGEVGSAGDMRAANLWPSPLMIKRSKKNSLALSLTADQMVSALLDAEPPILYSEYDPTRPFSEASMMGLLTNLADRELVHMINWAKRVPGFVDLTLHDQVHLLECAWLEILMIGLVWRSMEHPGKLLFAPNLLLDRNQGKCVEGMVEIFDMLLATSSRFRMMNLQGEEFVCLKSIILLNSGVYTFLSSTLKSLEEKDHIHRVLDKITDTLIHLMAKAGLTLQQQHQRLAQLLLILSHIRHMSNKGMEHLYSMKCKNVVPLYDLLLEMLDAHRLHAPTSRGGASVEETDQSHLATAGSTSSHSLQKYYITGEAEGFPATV
Put plainly: Relative binding affinity for human estrogen receptor alpha.

Estrogen receptor beta (Homo sapiens), sequence (Q92731 whole entry): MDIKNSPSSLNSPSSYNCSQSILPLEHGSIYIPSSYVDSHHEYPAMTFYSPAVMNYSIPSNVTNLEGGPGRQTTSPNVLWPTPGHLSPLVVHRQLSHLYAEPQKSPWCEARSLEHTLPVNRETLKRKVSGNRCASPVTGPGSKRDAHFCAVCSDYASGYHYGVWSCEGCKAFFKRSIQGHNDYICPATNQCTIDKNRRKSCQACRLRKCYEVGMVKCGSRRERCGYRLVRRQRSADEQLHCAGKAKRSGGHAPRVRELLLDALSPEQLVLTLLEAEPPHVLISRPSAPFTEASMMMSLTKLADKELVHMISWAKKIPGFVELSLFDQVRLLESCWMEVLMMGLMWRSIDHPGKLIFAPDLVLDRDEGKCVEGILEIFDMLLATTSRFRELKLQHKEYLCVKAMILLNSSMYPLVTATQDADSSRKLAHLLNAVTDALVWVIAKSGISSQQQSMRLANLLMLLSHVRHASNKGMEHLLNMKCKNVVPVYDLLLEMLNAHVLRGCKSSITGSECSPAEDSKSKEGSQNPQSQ

Turning to `N#Cc1c2cc(O)ccc2nn1-c1ccc(O)cc1`, the Efficacy in test [1] worked out at 56%; in test [2] it was 82%. Besides, the Relative binding affinity in test [3] came to 1.4.

The compound `Oc1ccc(-n2cc3ccccc3n2)cc1` yielded a Relative binding affinity in test [3] of 0.02.

`C=CCc1c2cc(O)ccc2nn1-c1ccc(O)cc1` yielded a Relative binding affinity in test [3] of 0.06.

For the compound `Cc1c2cc(O)ccc2nn1-c1ccc(O)cc1`, the Efficacy in test [1] worked out at 87%; in test [2] it was 57%. In addition, the Relative binding affinity in test [3] worked out at 0.03.

For the compound `Oc1ccc(-n2nc3ccc(O)cc3c2Br)cc1`, the Efficacy in test [1] turned out to be 67%; in test [2] it was 66%. Further, in test [3], the Relative binding affinity worked out at 0.18.

In turn, `CC(C)c1c2cc(O)ccc2nn1-c1ccc(O)cc1` registered a Relative binding affinity in test [3] of 0.14.

In test [3], `Oc1ccc2nn(-c3ccccc3)c(Cl)c2c1` registered a Relative binding affinity of 0.014.

Take `Oc1ccc(-n2cc3cc(O)ccc3n2)cc1`: the Efficacy amounted to 90% in test [1] and 47% in test [2]. In test [3], the Relative binding affinity stood at 0.049.

In turn, `Oc1ccc2nn(-c3ccc(O)c(Cl)c3)c(Cl)c2c1` yielded a Relative binding affinity in test [3] of 0.023.

With `Oc1ccc(-n2nc3ccc(O)cc3c2Cl)cc1`, the Efficacy is 89% in test [1] and 88% in test [2]. The Relative binding affinity in test [3] turned out to be 0.3.

Take `Oc1ccc(-n2nc3cc(O)ccc3c2Cl)cc1`: the Relative binding affinity in test [3] was 0.08.

Take `Oc1ccc(-n2nc3ccc(O)cc3c2C(F)(F)F)cc1`: the Efficacy in test [1] turned out to be 74%; in test [2] it was 78%. The Relative binding affinity in test [3] was 3.9.

For the compound `Oc1ccc(-n2cc3ccc(O)cc3n2)cc1`, the Efficacy came out at 75% in test [1] and 1.7% in test [2]. This compound also displayed a Relative binding affinity in test [3] of 0.008.

For `Oc1ccc(-n2nc3ccccc3c2Cl)cc1`, the Relative binding affinity in test [3] turned out to be 0.03.

In the case of `Oc1ccc(-n2cc3ccc(O)c(Br)c3n2)cc1`, the Efficacy in test [1] is 29%; in test [2] it was 1.4%. The compound also returned a Relative binding affinity in test [3] of 0.02.

With `Oc1ccc2nn(-c3ccc(O)c(Cl)c3)cc2c1`, the Relative binding affinity in test [3] was determined as 0.07.

Compound `Oc1ccc(-n2nc3c(Cl)c(O)ccc3c2Cl)cc1` displayed a Relative binding affinity in test [3] of 0.07.

For `Oc1ccc(-n2nc3ccc(O)cc3c2I)cc1`, the Efficacy was found to be 58% in test [1] and 85% in test [2]. In test [3], this compound displayed a Relative binding affinity of 0.17.

In the case of `CCCc1c2cc(O)ccc2nn1-c1ccc(O)cc1`, the Relative binding affinity in test [3] worked out at 0.04.

In test [3], `Oc1ccc2nn(-c3ccccc3)cc2c1` came in with a Relative binding affinity of less than 0.004.

Turning to `CCc1c2cc(O)ccc2nn1-c1ccc(O)cc1`, the Efficacy worked out at 100% in test [1] and 63% in test [2]. The Relative binding affinity in test [3] came to 0.08.

As for `Oc1ccc(-n2nc3ccc(O)cc3c2-c2ccccc2)cc1`, the Efficacy was 28% in test [1] and 11% in test [2]. Further, in test [3], the Relative binding affinity amounted to 0.04.
